The Ki is the equilibrium dissociation constant of an inhibitor or competing ligand from its target. A higher Ki goes with weaker binding. A word on the inhibition: it is the change of the read-out against control, counted positive when it falls. A high value points to strong suppression. The term pKb denotes −log10 of the Kb, conventionally taken in molar units.

These results are taken from ChEMBL document CHEMBL4385637, “2-Aryladenine derivatives as a potent scaffold for A1, A3 and dual A1/A3 adenosine receptor antagonists: Synthesis and structure-activity relationships” (Bioorg Med Chem, 2019).

The structures appear in SMILES notation.

Assay [1] deals with T1, Adenosine receptor A2a (Homo sapiens, UniProt P29274). In words: Displacement of [3H]ZM241385 from human A2A receptor expressed in HeLa-A2A cells incubated for 30 mins by scintillation counting method based radioligand competitive binding assay. Type of assay: cell-based. An outline of the steps: (§1)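 Uses HeLa-A2A membranes, 10 µg protein, buffer 50 mM Tris-HCl, 1 mM EDTA, 10 mM MgCl2, 2 UI/mL adenosine deaminase, pH 7.4. 3 nM [3H]ZM241385; nonspecific with 50 µM NECA. 30 min at 25 °C, GF/C filtration, duplicate wells. Screened at 10 μM; if >80% inhibition, 6 concentrations 10 nM–100 μM, Ki by Cheng-Prusoff.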
T1 sequence (P29274 whole entry): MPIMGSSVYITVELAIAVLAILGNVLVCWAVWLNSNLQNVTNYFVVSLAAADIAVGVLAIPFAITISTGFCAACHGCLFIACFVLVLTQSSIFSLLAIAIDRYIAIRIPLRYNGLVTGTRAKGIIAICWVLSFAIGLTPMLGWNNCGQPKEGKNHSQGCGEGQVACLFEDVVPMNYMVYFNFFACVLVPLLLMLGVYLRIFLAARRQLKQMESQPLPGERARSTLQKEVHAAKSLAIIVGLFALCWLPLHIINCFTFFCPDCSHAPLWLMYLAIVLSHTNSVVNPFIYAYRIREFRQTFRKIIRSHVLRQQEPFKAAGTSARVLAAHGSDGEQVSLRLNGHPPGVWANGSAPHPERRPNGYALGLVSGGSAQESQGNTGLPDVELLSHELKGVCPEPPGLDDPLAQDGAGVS
On the technique in general: Displacement assays read how much labelled ligand stays bound in the presence of the test substance.

Assay [2] concerns the target T2, Adenosine receptor A1 (Homo sapiens) (UniProt P30542).
T2 sequence (whole entry): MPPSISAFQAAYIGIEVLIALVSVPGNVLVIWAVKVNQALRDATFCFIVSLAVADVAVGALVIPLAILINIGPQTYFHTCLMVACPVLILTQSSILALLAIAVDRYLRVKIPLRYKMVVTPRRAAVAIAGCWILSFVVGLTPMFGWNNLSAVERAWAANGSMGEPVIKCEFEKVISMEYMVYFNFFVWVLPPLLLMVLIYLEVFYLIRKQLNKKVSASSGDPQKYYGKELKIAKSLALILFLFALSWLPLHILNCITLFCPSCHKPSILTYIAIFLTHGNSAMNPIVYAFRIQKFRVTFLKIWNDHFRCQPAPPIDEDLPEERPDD
The experiment in a line: Displacement of [3H]DPCPX from human A1 receptor expressed in CHO-A1 cells at 10 uM incubated for 60 mins by scintillation counting method based radioligand competitive binding assay. The class given is cell-based. A digest of the protocol: (§2)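 CHO-A1 membranes, 15 μg protein, in 20 mM Hepes, 100 mM NaCl, 10 mM MgCl2, 2 UI/ml adenosine deaminase, pH 7.4. Radioligand 2 nM [3H]DPCPX; nonspecific binding with 10 μM (R)-PIA. Incubated 25 °C for 60 min, filtered, counted, in duplicate. Screen at 10 μM; compounds >80% inhibition tested at 6 concentrations (10 nM–100 μM), Ki by Cheng-Prusoff.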

Assay [3] has as its target T3, Adenosine receptor A2b (Homo sapiens) (UniProt P29275).
T3 sequence (whole entry): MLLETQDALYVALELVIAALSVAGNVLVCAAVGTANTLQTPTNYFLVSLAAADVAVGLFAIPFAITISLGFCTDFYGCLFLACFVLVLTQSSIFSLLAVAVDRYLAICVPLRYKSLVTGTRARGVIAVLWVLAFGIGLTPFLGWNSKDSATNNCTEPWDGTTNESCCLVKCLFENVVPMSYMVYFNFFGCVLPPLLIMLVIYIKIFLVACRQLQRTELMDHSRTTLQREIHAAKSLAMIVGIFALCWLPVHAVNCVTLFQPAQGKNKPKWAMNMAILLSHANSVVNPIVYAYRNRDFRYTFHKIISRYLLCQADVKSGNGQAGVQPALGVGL
The experiment in a line: Displacement of [3H]DPCPX from human A2B receptor expressed in HEK-293-A2B cells at 10 uM incubated for 30 mins by scintillation counting method based radioligand competitive binding assay. The class given is cell-based. An outline of the steps: (§3)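 HEK-293-A2B membranes, 18 μg protein, in 50 mM Tris-HCl, 1 mM EDTA, 10 mM MgCl2, 0.1 mM benzamidine, 10 µg/mL bacitracin, 2 UI/mL adenosine deaminase, pH 6.5. Tracer 35 nM [3H]DPCPX; 400 μM NECA defines nonspecific binding. 25 °C for 30 min, GF/C filtration, duplicates. Single-point 10 μM screen, then 6-point curves (10 nM–100 μM), Cheng-Prusoff Ki.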

The target of the next assay is T4, Adenosine receptor A1 (Homo sapiens, UniProt P30542).
T4 sequence (P30542 whole entry): T2 sequence (whole entry)
The experiment in a line: Displacement of [3H]DPCPX from human A1 receptor expressed in CHO-A1 cells incubated for 60 mins by scintillation counting method based radioligand competitive binding assay. The class given is cell-based. An outline of the steps: as §2

Assay [4] addresses T5, Adenosine receptor A3 (Homo sapiens) (UniProt P0DMS8).
T5 sequence (whole entry): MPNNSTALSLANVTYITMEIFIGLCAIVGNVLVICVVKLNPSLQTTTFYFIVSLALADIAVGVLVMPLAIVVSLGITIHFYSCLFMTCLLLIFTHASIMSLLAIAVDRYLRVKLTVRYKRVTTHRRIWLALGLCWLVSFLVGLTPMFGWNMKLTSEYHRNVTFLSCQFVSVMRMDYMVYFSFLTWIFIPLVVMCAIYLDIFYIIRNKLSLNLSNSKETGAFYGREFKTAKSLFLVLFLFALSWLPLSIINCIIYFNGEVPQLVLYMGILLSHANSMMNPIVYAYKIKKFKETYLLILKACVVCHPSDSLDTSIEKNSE
In words: Displacement of [3H]NECA from human A3 receptor expressed in HeLa-A3 cells at 10 uM incubated for 180 mins by scintillation counting method based radioligand competitive binding assay. The class given is cell-based. An outline of the steps: (§4)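 Membranes of HeLa-A3 cells (90 μg protein) in 50 mM Tris-HCl, 1 mM EDTA, 5 mM MgCl2, 2 UI/mL adenosine deaminase, pH 7.4, with 30 nM [3H]NECA. Nonspecific: 100 μM (R)-PIA. 180 min at 25 °C, GF/B filtration, triplicates, scintillation counting. 10 μM single-point inhibition; >80% actives run at 6 concentrations (10 nM–100 μM), pKi via Cheng-Prusoff.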

The target of assay [5] is T1, Adenosine receptor A2a. In words: Displacement of [3H]ZM241385 from human A2A receptor expressed in HeLa-A2A cells at 10 uM incubated for 30 mins by scintillation counting method based radioligand competitive binding assay. Type of assay: cell-based. An outline of the steps: as §1
Another assay has as its target T6, Adenosine receptor A3 (Homo sapiens, UniProt P0DMS8).
T6 sequence (P0DMS8 whole entry): T5 sequence (whole entry)
The experiment in a line: Displacement of [3H]NECA from human A3 receptor expressed in HeLa-A3 cells incubated for 180 mins by scintillation counting method based radioligand competitive binding assay. Type of assay: cell-based. An outline of the steps: as §4

The target of assay [6] is T2, Adenosine receptor A1 (Homo sapiens). The experiment in a line: Antagonist activity at human A1 receptor in CHO-A1 cells assessed as reduction in NECA-induced inhibition of forskolin-stimulated cAMP accumulation preincubated for 15 mins followed by NECA addition and further incubated for 15 mins by ELISA. The class given is functional, cell-based. A digest of the protocol:
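CHO-A1 cells stably expressing receptor, grown with dialyzed FBS, washed in F-12 medium with 25 mM HEPES pH 7.4 and 20 μM rolipram. Test compound preincubated 15 min, then NECA (0.1 nM–1 mM) plus 3 μM forskolin added for 15 min. cAMP measured by enzyme immunoassay with TMB readout. pKB derived from antagonist curve against NECA effect.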

The target in another assay is T7, Adenosine receptor A2b (Homo sapiens, UniProt P29275).
T7 sequence (P29275 whole entry): T3 sequence (whole entry)
The experiment in a line: Displacement of [3H]DPCPX from human A2B receptor expressed in HEK-293-A2B cells incubated for 30 mins by scintillation counting method based radioligand competitive binding assay. Type of assay: cell-based. An outline of the steps: as §3

The target of assay [7] is T5, Adenosine receptor A3 (Homo sapiens). In words: Antagonist activity at human A3 receptor in CHO-A3 cells assessed as reduction in NECA-induced inhibition of forskolin-stimulated cAMP accumulation preincubated for 15 mins followed by NECA addition and further incubated for 15 mins by ELISA. Type of assay: functional, cell-based. A digest of the protocol:
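CHO cells expressing human A3, washed in DMEM F-12 with 25 mM HEPES pH 7.4 and 30 μM rolipram. Compound preincubated 15 min, then NECA (0.1 nM–1 mM) and 10 μM forskolin added for 15 min. cAMP quantified by enzyme immunoassay. Antagonist curves run against 0.1 μM NECA, duplicates. pKB calculated from IC50, agonist level, A50 and Hill slope.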
In general terms: Cyclic AMP is a second messenger, typically raised through Gs and lowered through Gi signalling.

For the compound `Oc1cccc(-c2nc(N3CCCCC3)c3nc[nH]c3n2)c1`, the Ki at Adenosine receptor A2a [1] was 316 nM; on Adenosine receptor A1, 10 nM; at Adenosine receptor A3 it was 63.1 nM; on Adenosine receptor A2b, 158 nM. Moreover, the inhibition (in assay [2]; in assay [3]; in assay [4]; on Adenosine receptor A2a [5]) was above 80% each time. For the same compound, in assay [6], the pKb turned out to be 7.9.

For `Clc1ccc(-c2nc(N3CCCCC3)c3nc[nH]c3n2)cc1`, the values for the inhibition constant Ki on Adenosine receptor A2a [1], at Adenosine receptor A1 and at Adenosine receptor A3 were 3160 nM, 126 nM and 7.94 nM, respectively. Further, the inhibition in assay [2] was above 80%; in assay [3] it was 1.4%; in [4] it was above 80%; at Adenosine receptor A2a [5], above 80%. Further, the negative-log Kb (pKb) in assay [7] stood at 8.2.
